Screens (PubChem BioAssay)
A selection: hits, their analogues and other compounds. The true share with any hit is near 2.5%.
IMP-1 inhibitor = blocks Pseudomonas aeruginosa IMP-1 metallo-beta-lactamase; actives 0.45% (n = 290,000); purified IMP-1, nitrocefin hydrolysis, epi-absorbance fluorescence; inhibition, % at 5.6 µM;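 active = inhibition above the mean plus 3 SD of all compounds in the same screening run, cut at about 4.5% in these data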;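 note: 0% = IMP-1 with DMSO and 100% = DMSO wells lacking enzyme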
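assay system = purified recombinant IMP-1 metallo-beta-lactamase enzyme | schedule = 15 min preincubation plus 25 min reaction at 25 °C | signal = Epi-absorbance fluorescence, 480 nm excitation, 530 nm emission | read-out basis = percent inhibition from optical density relative to buffer-blank wells | controls = IMP-1 with DMSO as 0%, enzyme-free DMSO as 100%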
VIM-2 inhibitor = inhibitors of Pseudomonas aeruginosa VIM-2 metallo-beta-lactamase; purified VIM-2, nitrocefin hydrolysis, epi-absorbance fluorescence; inhibition, % at 5.6 µM; actives 0.89% (n = 290,000);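 active = inhibition above the mean of all tested compounds plus 3 SD, cutoff set per screening run, cut at about 7.5% in these data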;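 note: red hydrolysis product quenches plate fluorescence so inhibitors raise well fluorescence; 0% = enzyme with DMSO and 100% = DMSO without enzyme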
HTR2A ag = activates the mouse 5-HT2A serotonin receptor; activation, % at 7.6 µM; actives 0.66% (n = 360,000); AID 624169; CHO-K1 mHTR2A beta-arrestin complementation, luminescence; percent of 30 µM serotonin response;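 active = activation above a run cutoff, the mean activation of all tested compounds plus 3 SD, cut at about 14% in these data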;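 note: 0% = plate median of compound wells and 100% = 30 µM serotonin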
dFosB act = enhances mouse delta FosB homodimer DNA binding; P13346; purified delta FosB, TAMRA-CDK5 oligo fluorescence polarization; percent of positive-control signal above neutral wells; activation, % at 25 µM; actives 0.99% (n = 340,000); AID 493131;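 active = mean activation above about 17%, with every replicate also reaching it, limit read from the data, passing the limit was not always enough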
Target sequence (P13346 whole entry, looked up): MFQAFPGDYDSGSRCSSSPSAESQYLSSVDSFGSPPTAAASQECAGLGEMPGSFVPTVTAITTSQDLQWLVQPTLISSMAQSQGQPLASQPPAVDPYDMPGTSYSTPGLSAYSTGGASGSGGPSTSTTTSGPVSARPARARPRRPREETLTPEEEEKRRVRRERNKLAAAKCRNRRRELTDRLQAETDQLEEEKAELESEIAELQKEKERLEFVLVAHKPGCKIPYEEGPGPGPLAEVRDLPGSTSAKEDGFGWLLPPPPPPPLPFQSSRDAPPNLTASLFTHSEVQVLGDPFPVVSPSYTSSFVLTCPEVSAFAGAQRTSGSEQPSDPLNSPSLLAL
OPRM1 ag = counter-screen for mouse HTR2A agonists: human mu opioid receptor agonists; U2OS OPRM1 beta-arrestin PathHunter, luminescence; DMSO 0%, DAMGO 9.3 µM 100%; activation, % at 9.3 µM; actives 5.3% (n = 2,300); shares compounds with HTR2A ag;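 active = mean activation above the mean of DMSO-only wells plus 3 SD, cut at about 0.5% in these data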
Target sequence (P35372 whole entry, looked up): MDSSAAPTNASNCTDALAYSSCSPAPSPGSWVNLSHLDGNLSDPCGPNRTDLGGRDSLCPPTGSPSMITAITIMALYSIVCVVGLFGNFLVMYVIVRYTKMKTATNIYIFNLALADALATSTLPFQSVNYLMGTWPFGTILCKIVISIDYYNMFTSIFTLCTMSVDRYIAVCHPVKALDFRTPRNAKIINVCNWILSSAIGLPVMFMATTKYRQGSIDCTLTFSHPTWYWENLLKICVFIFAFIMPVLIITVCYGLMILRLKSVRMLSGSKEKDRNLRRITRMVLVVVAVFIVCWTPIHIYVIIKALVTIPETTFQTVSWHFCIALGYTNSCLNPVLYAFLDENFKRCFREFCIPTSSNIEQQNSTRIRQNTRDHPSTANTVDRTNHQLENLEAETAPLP
m5-HT2A ag conf = mouse HTR2A agonism confirmed. shares compounds with HTR2A ag. CHO-K1 PathHunter beta-arrestin recruitment, luminescence; DMSO 0%, 30 µM serotonin 100%. activation, % at 7.6 µM. actives 19% (n = 2,300). AID 624381;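 active = mean activation across triplicates above the hit threshold derived in the original primary screen, cut at about 15% in these data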
An asterisk follows results filed as active; · = no result shown.

SMILES | IMP-1 inhibitor | VIM-2 inhibitor | HTR2A ag | dFosB act | OPRM1 ag | m5-HT2A ag conf
O=C1NCN(c2ccccc2)C12CCN(C(c1cccc3ccccc13)c1nnnn1-c1ccc3c(c1)OCCO3)CC2 (stereo not drawn) | · | · | -2.6 | · | · | ·
Cc1cc(Br)cn2c(CC(=O)N3CCCCC3)c(-c3ccc(F)cc3)nc12 | · | · | 0.0 | · | · | ·
CCN(CC)C(=O)COc1cc(C)cc2oc(=O)c3c(c12)CCCC3 | -2.9 | 1.6 | 14.4* | -22.3 | -0.5 | -4.2
O=C(c1ccc(-c2ccccc2)c(F)c1)C1CCCN(CCO)C1 (stereo not drawn) | -1.7 | 1.8 | -8.1 | -3.4 | · | ·
CCOC(=O)c1cc2cc(OC)ccc2n1C1CCN(Cc2ccccc2)CC1 | · | · | -6.0 | · | · | ·
Cc1nn(Cc2ccccc2)c(C)c1C(=O)O | -4.8 | -2.5 | 15.4* | -2.8 | 0.6* | 6.3
C[C@@H](N)Cc1cnc[nH]1 | · | · | 15.2* | -3.2 | -0.7 | -1.7
CCCN1CCC[C@@H]2Cc3[nH]ncc3C[C@H]21 | · | · | 42.0* | 1.6 | -0.5 | 170.5*
CCOC(=O)c1c(/N=C/C2C(=O)NC(=S)NC2=O)sc2c1CCC2 | 1.4 | 1.8 | 4.8 | -7.9 | · | ·
O=C(O)c1nn(Cc2ccc(Cl)cc2)c2ccccc12 | · | · | 14.8* | · | 0.5 | 0.1
O=C(Cc1ccccc1)N1CCN(Cc2c[nH]c3ccccc23)CC1 | -0.6 | 0.7 | 22.3* | -0.1 | -0.5 | 10.0
NCC(O)c1cc(O)c(O)cc1F (stereo not drawn) | · | · | 55.8* | 5.6 | -0.2 | 149.5*
COc1cc(CN2CCN(C(=O)COc3ccccc3)CC2)cc(OC)c1OC | -1.9 | -1.8 | 4.6 | -13.1 | · | ·
O=C(O)Cc1cnc[nH]1 | · | · | -5.0 | -2.2 | · | ·
O=P(CN1CCN(c2ccccc2)CC1)(N1CCCCC1)N1CCCCC1 | -2.6 | -3.2 | 14.5* | -4.1 | -0.5 | 19.6*
CN1CCC(c2c[nH]c3ccc(O)cc23)CC1 | · | · | 49.7* | 2.7 | -0.5 | 31.7*
COc1ccc(Cl)cc1C(=O)C1CCCN(CCO)C1 (stereo not drawn) | -4.2 | -3.3 | -5.7 | -13.3 | · | ·
CC(C)(C)NC(=S)N1Cc2ccccc2-n2nncc2C1 | · | · | 3.8 | · | · | ·
Cc1cc(OCC(=O)OC(C)(C)C)c2c3c(c(=O)oc2c1)CCC3 | · | · | 2.3 | -7.8 | · | ·
O=S(=O)(c1cccc(C(F)(F)F)c1)N1Cc2ccccc2-n2nncc2C1 | · | · | -0.9 | · | · | ·
CN1CCC(c2c[nH]c3ccccc23)C1 (stereo not drawn) | -1.8 | -1.6 | 3.5 | -1.9 | · | ·
CCCN1CCC[C@H](c2cccc(O)c2)C1 | · | · | 37.5* | 4.2 | -0.6 | 122.4*
CCC1(CCC(C)C)C(=O)NC(=O)N(c2ccccc2)C1=O (stereo not drawn) | · | · | 0.6 | · | · | ·
CCCCOC(=O)COc1cc(C)cc2oc(=O)c3c(c12)CCC3 | -3.2 | 1.4 | -4.7 | -0.8 | · | ·
Cc1ccc(-c2nc3ccc(C)cn3c2CC(=O)N(C)C)cc1 | · | · | 28.9* | -3.2 | -0.7 | -2.9
SMILES | IMP-1 inhibitor | VIM-2 inhibitor | HTR2A ag | dFosB act | OPRM1 ag | m5-HT2A ag conf
Cc1cccc(CCNCc2cc3cccc(C)c3[nH]c2=O)c1 | -3.6 | 0.7 | 20.9* | -3.2 | -0.5 | 6.2
CCOC(=O)[C@]12Cc3c(cc(OC)c(OC)c3OC)[C@H]1N(CCC(=O)OC)C(=O)c1ccccc12 | · | · | -1.7 | · | · | ·
Cc1cc2c(C(F)(F)F)cc(=O)oc2c2c1NCCC2 | -4.8 | -3.7 | 2.8 | 2.6 | · | ·
COc1cc(C[C@@H](C)N)c(OC)cc1I | · | · | 60.8* | 7.7 | -0.3 | 26.3*
CNCCc1c[nH]c2ccc(O)cc12 | · | · | 58.9* | -6.5 | -0.3 | 140.6*
CC(C)C[C@@H]1COc2cccc(N3CCN(C)CC3)c2S(=O)(=O)N1 | · | · | -2.9 | · | · | ·
COc1cc2c(cc1O)C[C@H]1c3c(cc(O)c(OC)c3-2)CCN1C | · | · | -7.2 | 6.0 | · | ·
Cc1ccc(CN2CCC3CCC(C3)C2)c(O)c1 (stereo not drawn) | · | · | -4.9 | -2.2 | · | ·
CC12CN3CC(c4ccccc4)(CN(C1)C31CCCCC1)C2=O | -5.2 | -4.6 | 16.4* | -3.4 | -0.3 | -0.2
O=C(COc1ccccc1)N1CCN(Cc2c[nH]c3ccccc23)CC1 | -0.5 | -2.3 | 15.8* | 0.8 | -0.3 | 7.1
CC1OC(OC2C=C3CCC4C(CCC5(C)C(c6ccc(=O)oc6)CCC45O)C3(C)CC2)C(O)C(OC2OC(CO)C(O)C(O)C2O)C1O (stereo not drawn) | · | · | 15.5* | -10.9 | 6.9* | 1.2
COC(=O)C1=C(C(=O)OC)C2OC1c1cc3ccccc3cc12 | · | · | -9.0 | -4.7 | · | ·
CCOC(=O)C1(c2ccccc2)CCN(CC(=O)c2ccc(NC(C)=O)cc2)CC1 | · | · | -3.4 | -2.8 | · | ·
Cc1ccccc1CN1CCN(C(=O)Cc2ccccc2)CC1 | -2.9 | -0.3 | 16.9* | -0.4 | -0.6 | 1.4
CNCCc1c[nH]c2ccccc12 | -1.8 | -0.2 | 32.1* | · | -0.6 | 15.9*
Oc1cc2c(cc1CN1CCN(c3ccccc3)CC1)CCC2 | -3.1 | -3.5 | -4.6 | -1.7 | · | ·
NCCc1c[nH]c2ccc(F)cc12 | -1.9 | 0.5 | · | · | · | ·
COc1ccc(CCNCc2sccc2C)cc1 | -1.1 | -1.0 | 24.7* | 4.1 | -0.4 | 8.8
Cn1cccc1CN1CCN(C(=O)COc2ccccc2)CC1 | -3.8 | 0.6 | -3.8 | -2.6 | · | ·
COc1cccc(CN2CCN(C(=O)Cc3ccccc3OC)CC2)c1 | 1.1 | -0.2 | 19.4* | -2.3 | 0.0 | 9.7
O=C1NCN(c2ccccc2)C12CCN(C(c1nnnn1C1CCCCC1)C1CC1)CC2 (stereo not drawn) | · | · | 10.3 | · | · | ·
N#Cc1c(/N=C/C2C(=O)NC(=S)NC2=O)sc2c1CCCC2 | -1.1 | -3.0 | 14.9* | 5.9 | -0.5 | 35.5*
COc1ccc(CNC(=O)/C=C/c2ccc3[nH]cc(CCN(C)C)c3c2)cc1 | · | · | -5.9 | 8.4 | · | ·
COc1ccc2[nH]cc(CCN(C)C)c2c1 | 0.3 | -1.6 | 49.0* | 6.9 | -0.7 | 35.8*
Cc1ccccc1-c1ccc2c(c1)C1c3c(-c4ccccc4)nnn3-c3ccccc3C(=O)N1CC2 (stereo not drawn) | · | · | -0.4 | · | · | ·
SMILES | IMP-1 inhibitor | VIM-2 inhibitor | HTR2A ag | dFosB act | OPRM1 ag | m5-HT2A ag conf
COc1ccc(OCC(=O)N2CCN(Cc3c[nH]c4ccccc34)CC2)cc1 | 0.2 | -0.6 | 25.5* | 2.8 | -0.6 | 16.1*
CCOC(=O)[C@]12Cc3cc(C)ccc3[C@H]1N(C)C(=O)c1cc(OC)ccc12 | · | · | -9.9 | · | · | ·
c1ccc2nc(N3CCNCC3)ccc2c1 | · | · | 50.6* | -1.9 | -0.6 | 38.1*
NCCc1c[nH]c2ccc(C(N)=O)cc12 | · | · | 27.7* | 3.8 | -0.5 | 14.8*
CCC1(CC)C(=O)C=CNC1=O | · | · | 40.0* | -3.0 | -0.6 | -4.2
CCOC(=O)[C@]12Cc3ccccc3[C@H]1N(CCC(=O)OC)C(=O)c1cc(OC)ccc12 | · | · | -4.7 | · | · | ·
CCC(C)c1cnc(CC(C)C)c(=O)n1O (stereo not drawn) | · | · | -5.9 | · | · | ·
CC12CCC(O)CC1CCC1C2CCC2(C)C(C(=O)CO)CCC12 (stereo not drawn) | · | · | -2.7 | · | · | ·
O=C(c1cc(Cl)cc(Cl)c1)N1Cc2ccccc2-n2nncc2C1 | · | · | 2.4 | · | · | ·
COc1ccccc1CN1CCN(C(=O)COc2ccc3ccccc3c2)CC1 | -1.1 | -0.9 | -1.6 | -3.7 | · | ·
CCCN1CCC[C@@H](c2cccc(O)c2)C1 | · | · | 22.8* | 11.6 | -0.4 | 63.8*
